Measured values taken from ChEMBL document CHEMBL1155371, “Small molecule inhibitors of the neuropilin-1 vascular endothelial growth factor A (VEGF-A) interaction” (J Med Chem, 2010).
Active and inactive are the calls of the source. The rule behind the calls is not given here. Where a SMILES comes first, the peptide text is derived from it.

Experiments:
Neuropilin-1 [1] = molecular target: T1, Neuropilin-1 (Homo sapiens, UniProt O14786); test: Displacement of [125I]VEGF-A from human NRP1 expressed in pig aortic endothelial cells at 100 uM; assay type: cell-based; details: Endothelial cell
T1 sequence (O14786 whole entry): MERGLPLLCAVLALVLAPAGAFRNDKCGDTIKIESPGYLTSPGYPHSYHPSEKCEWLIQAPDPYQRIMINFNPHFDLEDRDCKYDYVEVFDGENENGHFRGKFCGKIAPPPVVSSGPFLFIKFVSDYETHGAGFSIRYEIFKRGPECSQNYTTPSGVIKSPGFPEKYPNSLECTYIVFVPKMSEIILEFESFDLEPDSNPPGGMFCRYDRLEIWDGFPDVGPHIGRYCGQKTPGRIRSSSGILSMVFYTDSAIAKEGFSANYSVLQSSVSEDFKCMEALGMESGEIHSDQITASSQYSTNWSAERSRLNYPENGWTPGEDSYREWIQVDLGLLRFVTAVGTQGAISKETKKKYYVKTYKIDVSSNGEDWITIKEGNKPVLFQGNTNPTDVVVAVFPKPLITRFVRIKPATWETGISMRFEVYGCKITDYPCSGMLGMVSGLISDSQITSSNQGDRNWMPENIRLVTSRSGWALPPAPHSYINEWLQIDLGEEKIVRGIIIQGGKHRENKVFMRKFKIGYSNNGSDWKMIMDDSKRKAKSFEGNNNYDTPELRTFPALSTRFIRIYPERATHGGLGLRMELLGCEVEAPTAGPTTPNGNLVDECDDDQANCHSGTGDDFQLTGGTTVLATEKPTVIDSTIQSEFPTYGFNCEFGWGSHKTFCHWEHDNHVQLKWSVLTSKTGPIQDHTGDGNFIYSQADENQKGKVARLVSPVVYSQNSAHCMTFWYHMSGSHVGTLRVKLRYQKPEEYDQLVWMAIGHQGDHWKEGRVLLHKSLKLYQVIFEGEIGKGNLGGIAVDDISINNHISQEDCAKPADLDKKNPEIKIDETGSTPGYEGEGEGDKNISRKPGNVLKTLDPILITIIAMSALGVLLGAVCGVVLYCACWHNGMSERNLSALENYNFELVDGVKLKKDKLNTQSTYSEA
Method in brief: (§1)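 PAE cells stably expressing NRP1 (Ham's F12, 10% FBS, hygromycin B) grown to confluence. Compounds at 0.1−100 μM (single-point inhibition read at 100 μM) were added, then 0.1 nM 125I-VEGF-A165. Nonspecific binding was taken with 100-fold excess unlabeled VEGF. IC50 came from competition curves; three independent experiments, triplicate per concentration, mean ± SEM.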

Neuropilin-1 [2] = molecular target: T1, Neuropilin-1; test: Displacement of [125I]VEGF-A from human NRP1 expressed in pig aortic endothelial cells; assay type: cell-based, Endothelial cell; method in brief: as §1
A549 = test: Cytotoxicity against human A549 cells after 48 hrs by XTT method; assay type: functional, cell-based
Method in brief: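 A549 lung carcinoma cells seeded at 4 × 10^3 per well in serum-free medium, with compound added. After 44 h incubation, XTT labeling reagent was added and cells were incubated a further 4 h, giving 48 h total. Formazan read at 490 nm against a 595 nm reference. Three independent experiments, each in triplicate, reported as mean ± SEM.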

Neuropilin-1 [3] = molecular target: T1, Neuropilin-1; test: Displacement of […] from NRP1 b1 domain by cell-free assay
Neuropilin-1 [4] = molecular target: T1, Neuropilin-1; test: Displacement of [125I]VEGF-A from human NRP1 expressed in human A549 cells; assay type: cell-based
Neuropilin-1 [5] = molecular target: T1, Neuropilin-1; test: Displacement of […] from human NRP1 expressed in human DU145 cells; assay type: cell-based, DU-145
Neuropilin-1 [6] = molecular target: T1, Neuropilin-1; test: Displacement of biotinylated-[…] from human NRP1 expressed in HUVEC; assay type: cell-based
[7] = molecular target: Vascular endothelial growth factor receptor 1 (Homo sapiens) (UniProt P17948); test: Displacement of biotinylated-[…] from human VEGFR1 expressed in human DU145 cells; assay type: cell-based; details: DU-145
Vascular endothelial growth factor receptor 1 (Homo sapiens), sequence (P17948 whole entry): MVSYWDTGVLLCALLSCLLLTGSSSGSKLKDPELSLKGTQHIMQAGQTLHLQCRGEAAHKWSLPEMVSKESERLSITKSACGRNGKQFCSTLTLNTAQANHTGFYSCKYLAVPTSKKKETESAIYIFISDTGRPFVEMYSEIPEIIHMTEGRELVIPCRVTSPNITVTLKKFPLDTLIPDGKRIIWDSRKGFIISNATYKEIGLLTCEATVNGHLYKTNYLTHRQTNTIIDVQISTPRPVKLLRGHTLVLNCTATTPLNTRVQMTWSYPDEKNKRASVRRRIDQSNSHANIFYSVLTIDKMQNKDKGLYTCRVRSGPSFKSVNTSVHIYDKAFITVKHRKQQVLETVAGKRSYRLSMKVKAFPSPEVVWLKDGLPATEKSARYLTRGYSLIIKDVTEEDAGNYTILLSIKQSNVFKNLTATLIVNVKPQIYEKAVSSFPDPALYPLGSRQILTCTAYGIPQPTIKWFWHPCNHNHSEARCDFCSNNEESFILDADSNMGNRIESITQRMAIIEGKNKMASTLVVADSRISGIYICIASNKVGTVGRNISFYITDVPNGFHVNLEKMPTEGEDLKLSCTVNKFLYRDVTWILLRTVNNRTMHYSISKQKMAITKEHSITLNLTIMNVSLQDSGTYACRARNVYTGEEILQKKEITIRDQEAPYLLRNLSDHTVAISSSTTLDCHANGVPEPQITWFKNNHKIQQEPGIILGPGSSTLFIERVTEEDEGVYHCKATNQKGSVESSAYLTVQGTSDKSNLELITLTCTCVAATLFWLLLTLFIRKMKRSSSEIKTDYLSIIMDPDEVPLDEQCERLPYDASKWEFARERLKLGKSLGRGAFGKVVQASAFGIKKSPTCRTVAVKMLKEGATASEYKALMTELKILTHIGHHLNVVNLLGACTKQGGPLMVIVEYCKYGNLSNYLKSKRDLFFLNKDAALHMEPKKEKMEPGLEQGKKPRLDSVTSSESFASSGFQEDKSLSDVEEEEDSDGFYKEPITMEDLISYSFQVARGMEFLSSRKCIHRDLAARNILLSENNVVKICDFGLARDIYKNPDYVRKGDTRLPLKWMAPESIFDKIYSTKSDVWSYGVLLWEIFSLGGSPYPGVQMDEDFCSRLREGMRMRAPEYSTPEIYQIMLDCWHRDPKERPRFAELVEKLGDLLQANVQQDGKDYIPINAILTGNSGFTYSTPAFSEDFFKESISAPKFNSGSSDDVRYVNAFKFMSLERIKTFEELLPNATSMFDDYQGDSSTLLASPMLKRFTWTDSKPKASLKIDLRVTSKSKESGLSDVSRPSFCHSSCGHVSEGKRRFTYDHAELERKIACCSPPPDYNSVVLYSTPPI

[8] = molecular target: Vascular endothelial growth factor receptor 2 (Homo sapiens) (UniProt P35968); test: Displacement of biotinylated-[…] from human VEGFR2 expressed in human DU145 cells; assay type: cell-based; details: DU-145
Vascular endothelial growth factor receptor 2 (Homo sapiens), sequence (P35968 whole entry): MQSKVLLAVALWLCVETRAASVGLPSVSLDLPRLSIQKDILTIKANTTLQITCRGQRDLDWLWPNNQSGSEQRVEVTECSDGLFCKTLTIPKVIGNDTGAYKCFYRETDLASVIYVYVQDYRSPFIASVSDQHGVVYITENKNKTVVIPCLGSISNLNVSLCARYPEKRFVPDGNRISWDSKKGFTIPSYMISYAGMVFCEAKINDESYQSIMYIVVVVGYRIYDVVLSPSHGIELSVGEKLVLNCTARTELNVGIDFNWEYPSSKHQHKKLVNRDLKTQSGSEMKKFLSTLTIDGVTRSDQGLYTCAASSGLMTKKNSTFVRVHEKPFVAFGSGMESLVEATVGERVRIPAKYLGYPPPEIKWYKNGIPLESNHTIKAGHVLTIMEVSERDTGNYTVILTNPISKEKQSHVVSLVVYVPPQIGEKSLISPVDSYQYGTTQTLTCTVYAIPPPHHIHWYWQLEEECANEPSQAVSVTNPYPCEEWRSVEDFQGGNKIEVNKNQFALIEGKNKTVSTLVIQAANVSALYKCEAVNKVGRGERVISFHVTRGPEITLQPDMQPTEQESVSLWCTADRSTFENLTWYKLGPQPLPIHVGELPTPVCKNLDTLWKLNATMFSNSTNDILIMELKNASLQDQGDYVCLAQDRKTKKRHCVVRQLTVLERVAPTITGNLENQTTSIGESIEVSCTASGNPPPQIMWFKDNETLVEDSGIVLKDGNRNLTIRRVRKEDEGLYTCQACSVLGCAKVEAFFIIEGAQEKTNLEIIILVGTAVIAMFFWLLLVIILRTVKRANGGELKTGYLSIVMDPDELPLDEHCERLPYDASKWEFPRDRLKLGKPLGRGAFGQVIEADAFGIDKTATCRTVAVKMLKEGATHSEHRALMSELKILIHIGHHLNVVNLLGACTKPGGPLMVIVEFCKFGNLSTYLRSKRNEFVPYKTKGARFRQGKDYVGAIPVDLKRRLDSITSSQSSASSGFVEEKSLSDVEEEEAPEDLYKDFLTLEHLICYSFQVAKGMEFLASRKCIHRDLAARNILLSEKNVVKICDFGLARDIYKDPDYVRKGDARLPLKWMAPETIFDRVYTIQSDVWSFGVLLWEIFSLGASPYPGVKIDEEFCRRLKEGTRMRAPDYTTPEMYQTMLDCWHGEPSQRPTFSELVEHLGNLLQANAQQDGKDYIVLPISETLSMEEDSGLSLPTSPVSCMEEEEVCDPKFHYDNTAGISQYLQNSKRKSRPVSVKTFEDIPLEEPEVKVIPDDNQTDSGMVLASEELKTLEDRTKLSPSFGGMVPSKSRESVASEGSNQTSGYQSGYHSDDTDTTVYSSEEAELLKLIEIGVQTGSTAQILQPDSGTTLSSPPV

[9] = molecular target: Vascular endothelial growth factor receptor 1 (Homo sapiens) (UniProt P17948); test: Displacement of biotinylated-[…] from human VEGFR1 expressed in human A549 cells; assay type: cell-based
[10] = molecular target: Vascular endothelial growth factor receptor 2 (Homo sapiens) (UniProt P35968); test: Displacement of biotinylated-[…] from human VEGFR2 expressed in human A549 cells; assay type: cell-based
[11] = molecular target: Vascular endothelial growth factor receptor 2 (Homo sapiens) (UniProt P35968); test: Inhibition of VEGF-A-induced VEGFR2 phosphorylation in HUVEC by ELISA; assay type: cell-based
Method in brief: (§2)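 Confluent HUVECs were pretreated 30 min with compound or DMSO vehicle, then stimulated with or without 25 ng/mL VEGF-A165 for 5 min at 37 °C. Tyr1175-phosphorylated and total VEGFR2 in lysates were measured by sandwich ELISA kits. Three independent experiments in duplicate, mean ± SEM.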

[12] = molecular target: Vascular endothelial growth factor receptor 2 (Homo sapiens) (UniProt P35968); test: Inhibition of VEGF-A-induced VEGFR2 phosphorylation in HUVEC at 100 uM by ELISA; assay type: cell-based; method in brief: as §2
HUVEC = test: Inhibition of VEGF-A-induced chemotaxis in HUVEC assessed as reduction in cell migration; assay type: functional, cell-based; details: Homo sapiens
Method in brief: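 HUVECs in EBM/0.1% BSA were pretreated 30 min with compound or DMSO, and 1.5 × 10^5 cells were loaded into collagen I-coated 8 μm-pore transwell inserts. Cells migrated toward 25 ng/mL VEGF or medium control for 4 h at 37 °C. Migrated cells were stained and counted in four fields at ×100. Three experiments in duplicate, mean ± SEM.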

N=C(N)NCCC[C@H](NC(=O)c1cccc(-c2cccc(NC(=O)CCCCCN)c2)c1)C(=O)O
Activity (Neuropilin-1 [1]): 40%

N=C(N)NCCC[C@H](NC(=O)c1sccc1NS(=O)(=O)c1ccc([N+](=O)[O-])cc1)C(=O)O (stereo in doubt; 46) [listing 1 of 2 here]
Activity (Neuropilin-1 [1]): 75%

N=C(N)NCCC[C@H](NC(=O)C1CCN(Cc2nc(O)nc(NCCCCN)n2)CC1)C(=O)O
Activity (Neuropilin-1 [1]): 32%

CN(c1ccsc1C(=O)N[C@@H](CCCNC(=N)N)C(=O)O)S(=O)(=O)c1ccc(N)cc1
Activity (Neuropilin-1 [1]): 25%

N=C(N)NC(=O)CC[C@H](NC(=O)c1sccc1NS(=O)(=O)c1ccc([N+](=O)[O-])cc1)C(=O)O
Activity (Neuropilin-1 [1]): 58%

N=C(N)NCCC[C@@H](NC(=O)c1sccc1NS(=O)(=O)c1ccc(N)cc1)C(=O)O
Activity (Neuropilin-1 [1]): 36%

COC(=O)[C@H](CCCNC(=N)N)NC(=O)c1sccc1NS(=O)(=O)c1ccc([N+](=O)[O-])cc1
Activity (Neuropilin-1 [1]): 21%

N=C(N)NCCC[C@H](NC(=O)c1cccc(-c2cccc(NC(=O)C3CCC(CN)CC3)c2)c1)C(=O)O (some centres undefined)
Activity (Neuropilin-1 [1]): 49%

N=C(N)NCCCC[C@H](NC(=O)c1sccc1NS(=O)(=O)c1ccc(N)cc1)C(=O)O
Activity (Neuropilin-1 [1]): 20%

N=C(N)NCCC[C@H](NC(=O)c1sccc1NS(=O)(=O)c1ccccc1N)C(=O)O
Activity (Neuropilin-1 [1]): 95%
IC50 (Neuropilin-1 [2]): 17 µM

N=C(N)NCCC[C@H](NC(=O)c1sccc1NS(=O)(=O)c1cccc(N)c1)C(=O)O
Activity (Neuropilin-1 [1]): 84%
IC50 (Neuropilin-1 [2]): 14 µM

N=C(NCCC[C@H](NC(=O)c1sccc1NS(=O)(=O)c1ccc([N+](=O)[O-])cc1)C(=O)O)N[N+](=O)[O-]
Activity (Neuropilin-1 [1]): 3%

N=C(N)NCCC[C@H](NC(=O)c1sccc1NS(=O)(=O)c1ccc(N)cc1)C(=O)O
Activity (Neuropilin-1 [1]): 78%
IC50 (Neuropilin-1 [2]): 13 µM

N=C(N)NCCC[C@H](NC(=O)c1ccccc1S(=O)(=O)C1CCNCC1)C(=O)O
Activity (Neuropilin-1 [1]): 10%

C/N=C(/NC)NCCC[C@H](NC(=O)c1sccc1NS(=O)(=O)c1ccc([N+](=O)[O-])cc1)C(=O)O
Activity (Neuropilin-1 [1]): 12%

N=C(N)NCCC[C@H](NC(=O)c1cccs1)C(=O)O
Activity (Neuropilin-1 [1]): 28%

C[C@H](NC(=O)[C@@H]1CCCN1C(=O)[C@@H](N)CCCCN)C(=O)N[C@@H](CCC(N)=O)C(=O)O (H-KPAQ-OH)
Activity (Neuropilin-1 [1]): 19%

C[C@@H](NC(=O)[C@@H]1CCCN1C(=O)[C@@H](N)CCCCN)C(=O)N[C@@H](CCCNC(=N)N)C(=O)O
Activity (Neuropilin-1 [1]): 36%

CC(=O)Nc1ccc(S(=O)(=O)Nc2ccsc2C(=O)N[C@@H](CCCNC(=N)N)C(=O)O)cc1
Activity (Neuropilin-1 [1]): 84%
IC50 (Neuropilin-1 [2]): 18 µM

N=C(N)NCCC[C@@H](CO)NC(=O)c1sccc1NS(=O)(=O)c1ccc2nsnc2c1
Activity (Neuropilin-1 [1]): 21%

C[C@H](NC(=O)[C@@H]1CCCN1C(=O)[C@@H](N)CCCCN)C(=O)N[C@@H](CCCNC(=N)N)C(=O)O
Activity (Neuropilin-1 [1]): 83%
IC50 (Neuropilin-1 [2]): 30 µM

Cc1nn(C)c(Cl)c1CNc1cccc(S(=O)(=O)Nc2ccsc2C(=O)N[C@@H](CCCNC(=N)N)C(=O)O)c1
Activity (Neuropilin-1 [1]): 88%
IC50 (Neuropilin-1 [2]): 6 µM

N=C(N)NCCC[C@H](NC(=O)c1sccc1NS(=O)(=O)c1ccc([N+](=O)[O-])cc1)C(=O)O (stereo in doubt; 46) [listing 2 of 2 here]
IC50 (Neuropilin-1 [2]; endothelial cell): 52 µM

Cc1nc(S(=O)(=O)Nc2ccsc2C(=O)N[C@@H](CCCNC(=N)N)C(=O)O)cn1C
Activity (Neuropilin-1 [1]): 88%
IC50 (Neuropilin-1 [2]): 12 µM

N=C(N)NCCC[C@H](NC(=O)[C@@H]1CCCN1C(=O)[C@@H]1CCCN1C(=O)[C@@H](N)CCCCN)C(=O)O (H-KPPR-OH)
Activity (Neuropilin-1 [1]): 96%
IC50 (Neuropilin-1 [2]): 14 µM

N=C(N)NCCC[C@H](NC(=O)C1CCN(Cc2cccc(NC(=O)CCCCCN)c2)CC1)C(=O)O
Activity (Neuropilin-1 [1]): 35%

C[C@H](NC(=O)[C@@H]1CCCN1C(=O)[C@@H](N)CCCCN)C(=O)N[C@H](CCCNC(=N)N)C(=O)O
Activity (Neuropilin-1 [1]): 22%

N=C(N)Nc1ccc(C[C@H](NC(=O)c2sccc2NS(=O)(=O)c2ccc(N)cc2)C(=O)O)cc1
Activity (Neuropilin-1 [1]): 13%

NCCCC[C@H](NC(=O)c1sccc1NS(=O)(=O)c1ccc([N+](=O)[O-])cc1)C(=O)O
Activity (Neuropilin-1 [1]): 20%

N=C(N)NCCC[C@H](NC(=O)c1sccc1S(=O)(=O)Nc1ccc(N)cc1)C(=O)O
Activity (Neuropilin-1 [1]): 0%

N=C(N)NCCC[C@H](NC(=O)c1sccc1NS(=O)(=O)c1ccc2nsnc2c1)C(=O)NO
Activity (Neuropilin-1 [1]): 59%

N=C(N)NCCC[C@H](NC(=O)c1sccc1NS(=O)(=O)c1ccc([N+](=O)[O-])cc1)C(=O)O (stereo in doubt; 38) [listing 1 of 2 here]
Activity (Neuropilin-1 [1]): 75%

O=c1[nH]cc(F)c(=O)[nH]1 [FLUOROURACIL]
IC50 (A549; A549, 48 h): 78 µM

C[C@H](NC(=O)[C@@H]1CCCN1C(=O)[C@@H](N)CCCCN)C(=O)N[C@@H](CCCCN)C(=O)O (H-KPAK-OH)
Activity (Neuropilin-1 [1]): 22%

N=C(N)NCCC[C@H](NC(=O)c1sccc1NS(=O)(=O)c1ccc(F)cc1F)C(=O)O
Activity (Neuropilin-1 [1]): 79%
IC50 (Neuropilin-1 [2]): 33 µM

N=C(N)NCCC[C@H](NC(=O)c1ccccc1NS(=O)(=O)c1ccc(N)cc1)C(=O)O
Activity (Neuropilin-1 [1]): 70%

CN(c1ccsc1C(=O)N[C@@H](CCCNC(=N)N)C(=O)O)S(=O)(=O)c1ccc([N+](=O)[O-])cc1
Activity (Neuropilin-1 [1]): 42%

C[C@H](NC(=O)[C@@H]1CCCN1C(=O)[C@H](N)CCCCN)C(=O)N[C@@H](CCCNC(=N)N)C(=O)O
Activity (Neuropilin-1 [1]): 51%

N=C(N)NCCCC[C@@H](CC(=O)O)NC(=O)c1sccc1NS(=O)(=O)c1ccc2nsnc2c1
Activity (Neuropilin-1 [1]): 11%

Cc1oc(-c2ccc(NC(=O)CCCCN)cc2)cc1C(=O)N[C@@H](CCCNC(=N)N)C(=O)O
Activity (Neuropilin-1 [1]): 31%

N=C(N)NCCC[C@H](NC(=O)c1sccc1NS(=O)(=O)c1ccccc1[N+](=O)[O-])C(=O)O
Activity (Neuropilin-1 [1]): 100%
IC50 (Neuropilin-1 [2]): 9 µM

N=C(N)NCCC[C@H](NC(=O)c1sccc1NS(=O)(=O)c1ccc([N+](=O)[O-])cc1)C(=O)O (stereo in doubt; 38) [listing 2 of 2 here]
IC50 (Neuropilin-1 [2]): 52 µM

N=C(N)NCCC[C@H](NC(=O)[C@H](Cc1ccccc1)NC(=O)[C@@H]1CCCN1C(=O)[C@@H](N)CCCCN)C(=O)O (H-KPFR-OH)
Activity (Neuropilin-1 [1]): 63%

N=C(N)NCCC[C@H](NC(=O)c1sccc1NS(=O)(=O)c1cccc2nonc12)C(=O)O
Activity (Neuropilin-1 [1]): 87%
IC50 (Neuropilin-1 [2]): 17 µM

N=C(N)NCCC[C@H](NC(=O)c1sccc1NS(=O)(=O)c1cccc2nsnc12)C(=O)O
Activity (Neuropilin-1 [1]): 99%
IC50 (Neuropilin-1 [2]): 8 µM
IC50 (Neuropilin-1 [3]): 3 µM
IC50 (Neuropilin-1 [4]): 7 µM
IC50 (Neuropilin-1 [5]): 3 µM
IC50 (Neuropilin-1 [6]): 23 µM
Activity [7]: inactive
Activity [8]: inactive
Activity [9]: inactive
Activity [10]: inactive
inhibition [11]: Dose-dependent effect
inhibition [12]: 34%
inhibition (HUVEC): Active
Activity (A549): Active
